Experimental data from ChEMBL document CHEMBL1142373 (J Med Chem, 2008).
In brackets after ≈: the same amount, converted by molar mass.

Columns and labels:
Plasmodium falciparum [1] = test: Antiplasmodial activity against chloroquine-sensitive Plasmodium falciparum 3D7 by [3H]hypoxanthine incorporation; type: functional, organism-based
Plasmodium falciparum [2] = test: Antiplasmodial activity against chloroquine-resistant Plasmodium falciparum W2 by [3H]hypoxanthine incorporation; type: functional, organism-based
Plasmodium falciparum [3] = test: Antiplasmodial activity against chloroquine-sensitive Plasmodium falciparum D10 by parasite lactate dehydrogenase assay; settings: D10, 72 h
Plasmodium falciparum [4] = test: Antiplasmodial activity against chloroquine-sensitive Plasmodium falciparum D10 by [3H]hypoxanthine incorporation; type: functional, organism-based
[5] = Cytotoxicity against human KB cells by MTT assay; type: cell-based; settings: read-out: TC50 (the source's name)
Plasmodium falciparum [6] = test: Antiplasmodial activity against chloroquine-resistant Plasmodium falciparum K1 by [3H]hypoxanthine incorporation; type: functional, organism-based
Aspergillus fumigatus [7] = test: Antifungal activity against Aspergillus fumigatus; type: functional
Cryptococcus neoformans = test: Antifungal activity against Cryptococcus neoformans; type: functional
Pichia kudriavzevii = test: Antifungal activity against Candida krusei ATCC 6258; type: functional
Plasmodium chabaudi [8] = test: Antimalarial activity against Plasmodium chabaudi AS infected CD1 mice (Mus musculus) assessed as suppression of parasitaemia at 50mg/kg, perorally after 4 days; type: functional
Method in brief: (§1)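 Female CD1 mice (20–25 g) got 0.2 mL i.v. of donor blood diluted to 1% parasitaemia (1 × 10^7 infected erythrocytes/mL). Oral dosing started 2–4 h post-inoculation as a 0.2 mL bolus once daily for 4 days, in 10% Tween-80/EtOH plus sterile PBS. On day 5, Giemsa-stained smears were read by microscopy. % suppression = [(C−T)/C]×100; five mice per group.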

Aspergillus flavus = test: Antifungal activity against Aspergillus flavus ATCC 204304; type: functional
Candida albicans = test: Antifungal activity against Candida albicans; type: functional
Candida parapsilosis = test: Antifungal activity against Candida parapsilosis ATCC 22019; type: functional; settings: Lodderomyces parapsilosis
Aspergillus fumigatus [9] = test: Antifungal activity against itraconazole resistant Aspergillus fumigatus; type: functional
Plasmodium berghei [10] = test: Reduced parasitemia in Plasmodium berghei ANKA infected CD1 mice (Mus musculus) at 150 mg/kg peroral dose after 4 days; type: functional; set-up: scale not given: the % may be the effect or the level left; settings: route oral; method in brief: as §1
Plasmodium chabaudi [11] = test: Antimalarial activity against Plasmodium chabaudi AS infected CD1 mice (Mus musculus) assessed as suppression of parasitaemia at 10 mg/kg, perorally after 4 days; type: functional; settings: route oral; method in brief: as §1
Plasmodium berghei [12] = test: Reduced parasitemia in Plasmodium berghei ANKA infected CD1 mice (Mus musculus) at 10 mg/kg peroral dose after 4 days; type: functional; set-up: scale not given: the % may be the effect or the level left; settings: route oral; method in brief: as §1
[13] = Cytotoxicity against human lymphocytes after 48 hrs by MTT assay; type: cell-based, Lymphocyte; settings: read-out: TC50
Method in brief: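 Donor PBMC were separated on Ficoll-Hypaque and stimulated with 5 µg/mL PHA, then plated at 20000 cells/well. Compounds in DMSO were added 12 h later and left 48 h. Read-out was MTT formazan (2 h, 37 °C), extracted overnight in SDS/DMF buffer, with OD at 570 nm. TC50 is reported; at least two runs in triplicate.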

[14] = Cytotoxicity against human Daudi cells after 48 hrs by MTT assay; type: cell-based; settings: read-out: TC50
Method in brief: (§2)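 NSO (3000 cells/well) and Daudi (300 cells/well) cells were grown in RPMI 1640 with 5% FCS. Compounds in DMSO were added 12 h after plating and left 48 h. MTT was then added (20 µL of 5 mg/mL stock, 2 h, 37 °C), followed by SDS/DMF lysis buffer overnight, with OD read at 570 nm. TC50 is reported; at least two experiments in triplicate.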

[15] = Cytotoxicity against mouse NSO cells after 48 hrs by MTT assay; type: cell-based; settings: read-out: TC50; method in brief: as §2
[16] = Lipophilicity, Log D at pH 5.5; type: physicochemical; settings: buffer
[17] = Lipophilicity, Log D at pH 7.2; type: physicochemical; settings: buffer
[18] = Lipophilicity, Log D at pH 7.4; type: physicochemical; settings: buffer
Plasmodium berghei [19] = test: Reduced parasitemia in Plasmodium berghei ANKA infected CD1 mice (Mus musculus) at 30 mg/kg dose after 4 days; set-up: scale not given: the % may be the effect or the level left

SMILES | IC50 (Plasmodium falciparum [1]) [nM] | IC50 (Plasmodium falciparum [2]) [nM] | IC50 (Plasmodium falciparum [3]) [nM] | CC50 [5] [nM] | IC50 (Plasmodium falciparum [6]) [nM] | also measured
Clc1cccc(C(c2ccc(CN3CCCC3)cc2)(c2ccoc2)n2ccnc2)c1 (racemic) | 101 | 167 | 238 |  |  | 
Clc1ccc(C(c2ccccc2)(c2ccc(CN3CCCC3)cc2)N2CCNCC2)cc1 (racemic) | 3840 | 1560 |  | 20900 | 3510 | IC50 (Plasmodium falciparum [4]): > 10000 nM
Fc1ccc(C(c2ccc(CN3CCCC3)cc2)(c2ccnc3cc(Cl)ccc23)n2ccnc2)cc1 (racemic) | 66.9 | 2 | 85.8 | 33000 | 67 | MIC (Aspergillus fumigatus [7]): > 32 µg/mL; MIC (Cryptococcus neoformans): > 32 µg/mL; MIC (Pichia kudriavzevii): > 32 µg/mL; Activity (Plasmodium chabaudi [8]): 99.4%; MIC (Aspergillus flavus): > 32 µg/mL; MIC (Candida albicans): 8 µg/mL (≈ 16.1 µM); MIC (Candida parapsilosis): > 32 µg/mL
Clc1ccccc1C(c1ccccc1)(c1ccccc1)n1ccnc1 [CLOTRIMAZOLE] |  |  |  | 88100 |  | MIC (Aspergillus fumigatus [9]): 4 µg/mL (≈ 11.6 µM); MIC (Aspergillus fumigatus [7]): 4 µg/mL (≈ 11.6 µM); MIC (Cryptococcus neoformans): 2 µg/mL (≈ 5.8 µM); Activity (Plasmodium berghei [10]): 28.3%; MIC (Pichia kudriavzevii): 2 µg/mL (≈ 5.8 µM); Activity (Plasmodium chabaudi [8]): 6%; MIC (Aspergillus flavus): 4 µg/mL (≈ 11.6 µM); MIC (Candida albicans): 0.03 µg/mL (≈ 0.087 µM); MIC (Candida parapsilosis): 2 µg/mL (≈ 5.8 µM)
c1ccc2c(C(c3ccc(CN4CCCC4)cc3)n3ccnc3)ccnc2c1 (racemic) | 5030 | 1790 | 7480 |  | 379 | 
Clc1ccc(C(c2ccc(CN3CCCC3)cc2)(c2cccs2)n2ccnc2)cc1 (racemic) | 3570 | 6690 | 1360 |  | 1780 | 
CCN(CC)CCCC(C)Nc1ccnc2cc(Cl)ccc12 (centres undefined) [CHLOROQUINE] |  |  |  | 207000 |  | Activity (Plasmodium chabaudi [11]): 100%; Activity (Plasmodium berghei [12]): 89.1%
Clc1cccc(C(c2ccc(CN3CCCC3)cc2)(c2nccs2)n2ccnc2)c1 (racemic) | 314 | 1850 | 484 |  | 66.7 | CC50 at 48 h [13]: 80500 nM; Activity (Plasmodium chabaudi [8]): 73.1%; CC50 at 48 h [14]: 57500 nM; CC50 at 48 h [15]: 52900 nM
Clc1cccc(C(c2ccc(CN3CCNCC3)cc2)n2ccnc2)c1 (racemic) | 411 | 327 | 516 |  | 354 | 
Clc1ccc(C(c2ccccc2)(c2ccc(CN3CCNCC3)cc2)n2ccnc2)cc1 (racemic) | 55.4 |  | 84.1 |  |  | CC50 at 48 h [13]: 13700 nM; CC50 at 48 h [14]: 15800 nM; CC50 at 48 h [15]: 16200 nM
Clc1cccc(C(c2ccnc3ccccc23)n2ccnc2)c1 (racemic) | > 10000 | > 10000 |  |  | 4290 | IC50 (Plasmodium falciparum [4]): > 10000 nM
Clc1ccc(C(c2ccc(CN3CCCC3)cc2)(c2nccs2)n2ccnc2)cc1 (racemic) | 177 | 80 | 300 | 64200 | 180 | 
Fc1ccc(C(c2ccc(Cl)cc2)(c2ccc(CN3CCCC3)cc2)n2ccnc2)cc1 (racemic) | 82 | 1.5 | 118 | 8200 | 380 | 
Clc1ccc(C(c2ccc(CN3CCCC3)cc2)(c2ccc(CN3CCCC3)cc2)n2ccnc2)cc1 | 26.1 | 39.2 | 48.4 |  | 11.7 | CC50 at 48 h [13]: 68500 nM; MIC (Aspergillus fumigatus [7]): > 32 µg/mL; MIC (Cryptococcus neoformans): > 32 µg/mL; MIC (Pichia kudriavzevii): > 32 µg/mL; logD [16]: 0.67; Activity (Plasmodium chabaudi [8]): 94%; logD [17]: 1.4; MIC (Aspergillus flavus): > 32 µg/mL; MIC (Candida albicans): > 32 µg/mL; MIC (Candida parapsilosis): > 32 µg/mL; CC50 at 48 h [14]: 58700 nM; logD [18]: 1.56; CC50 at 48 h [15]: 47000 nM
Clc1ccc2c(C(c3ccc(CN4CCCC4)cc3)n3ccnc3)ccnc2c1 (racemic) | 1810 | 1170 | 1630 |  | 745 | 
CCN(CC)Cc1ccc(C(c2cccc(Cl)c2)n2ccnc2)cc1 (racemic) | 1290 | 452 | 1890 |  | 282 | 
Clc1ccc(C(c2ccccc2)(c2ccc(CN3CCOCC3)cc2)n2ccnc2)cc1 (racemic) | 561 |  | 726 |  |  | CC50 at 48 h [13]: 13300 nM; CC50 at 48 h [14]: 15600 nM; CC50 at 48 h [15]: 16000 nM
CCN(CC)Cc1ccc(C(c2cccc(Cl)c2)n2cncn2)cc1 (racemic) | > 10000 | > 10000 |  |  | 3700 | IC50 (Plasmodium falciparum [4]): > 10000 nM
Clc1cccc(C(c2ccncc2)(c2ccc(CN3CCCC3)cc2)n2ccnc2)c1 (racemic) | 587 | 415 | 1230 |  | 510 | 
Clc1ccc(C(c2ccccc2)(c2ccc(CN3CCCC3)cc2)n2cnc3ccccc32)cc1 (racemic) | 379 | 376 | 1030 |  | 23 | 
Clc1ccc2c(C(c3ccccc3)(c3ccc(CN4CCCC4)cc3)n3ccnc3)ccnc2c1 (racemic) | 148 | 10 | 168 | 51800 | 60 | 
Clc1cccc(C(c2ccc(CN3CCCC3)cc2)(c2cccs2)n2ccnc2)c1 (racemic) | 4270 | 1040 | 7170 |  | 1270 | 
Clc1ccc(C(c2ccccc2)(c2ccc(CN3CCCC3)cc2)n2ccnc2)cc1 (racemic) |  |  |  |  |  | CC50 at 48 h [13]: 70300 nM; MIC (Aspergillus fumigatus [7]): > 32 µg/mL; MIC (Cryptococcus neoformans): 32 µg/mL (≈ 74.8 µM); Activity (Plasmodium berghei [19]): 37.6%; MIC (Pichia kudriavzevii): 16 µg/mL (≈ 37.4 µM); logD [16]: 1.72; Activity (Plasmodium chabaudi [8]): 94.8%; logD [17]: 3.13; MIC (Aspergillus flavus): > 32 µg/mL; MIC (Candida albicans): 32 µg/mL (≈ 74.8 µM); MIC (Candida parapsilosis): 32 µg/mL (≈ 74.8 µM); CC50 at 48 h [14]: 58500 nM; logD [18]: 3.33; CC50 at 48 h [15]: 51500 nM
CCN(CC)Cc1ccc(C(c2ccccc2)(c2ccc(Cl)cc2)n2ccnc2)cc1 (racemic) |  | 41.4 | 415 |  | 0.48 | 
CC(C)(C)OC(=O)N1CCN(Cc2ccc(C(c3cccc(Cl)c3)n3ccnc3)cc2)CC1 (racemic) | 4110 | 1520 | 5260 |  | 1070 | 
Clc1cccc(C(c2ccc(CN3CCCC3)cc2)(c2ccccn2)n2ccnc2)c1 (racemic) | 349 | 157 | 619 | 27200 | 155 | 
